# Measured values published in paper PMC5648746 (Clinical Pharmacokinetics, 2017).
# Experiments:
# [1] = previous population PK analysis, four phase I studies; cited from earlier work
# [2] = system: patients with multiple myeloma; settings: ixazomib plus lenalidomide-dexamethasone vs placebo plus lenalidomide-dexamethasone, TOURMALINE-MM1; cited from earlier work
# [3] = single oral dose of radio-labelled ixazomib, five patients with advanced cancer; cited from earlier work
# [4] = system: human cDNA-expressed CYP isozymes; settings: clinically relevant ixazomib concentrations; cited from earlier work
# [5] = Western patients, weekly dose; cited from earlier work
# [6] = Population pharmacokinetic analysis; assay type: in vivo, human
# In short: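 Plasma from 755 adults with advanced haematologic or non-haematologic malignancies given oral (BSA-based or fixed) or IV (BSA-based) doses, weekly (28-day cycle) or twice-weekly (21-day cycle); sampled pre-dose and post-dose. LC-MS/MS with 13C9-labelled internal standard, linear 0.5–500 ng/mL. Three-compartment model, first-order absorption with lag; additive log-scale residual error; stepwise covariate selection, p = 0.01 plus ≥10% variance reduction.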
# [7] = cited from earlier work
# [8] = after a high-calorie high-fat meal; cited from earlier work
# [9] = cited from earlier work; remark: listed apart in the source
# [10] = Individual predicted exposure; assay type: in vivo, human; settings: oral ixazomib; figure value with 95% CI
# [11] = typical (population) parameter estimates
compound,measurement,setting,value
CC(C)C[C@H](NC(=O)CNC(=O)c1cc(Cl)ccc1Cl)B(O)O [ixazomib],Estimated absolute bioavailability,[1],60%
same,Improvement in progression-free survival,[2],35%
same,Administered radioactivity excreted in feces,[3],22%
same,Administered radioactivity excreted in urine,[3],62%
same,Contribution of specific CYP isozymes to ixazomib metabolism,[4],no specific CYP isozyme predominantly contributed
same,Maximum tolerated dose,[5],5.5 mg
same,Inter-individual variability on log CL,[6]; % coefficient of variation,44%
same,Inter-individual variability on log F,[6]; % coefficient of variation,73%
same,Inter-individual variability on log V4,[6]; % coefficient of variation,79%
same,Change in V4 at the 5th percentile of BSA relative to median BSA,[6]; BSA 1.5 m^2 vs median 1.87 m^2,−37%
same,Change in V4 at the 95th percentile of BSA relative to median BSA,[6]; BSA 2.25 m^2 vs median 1.87 m^2,+46%
same,Impact of BSA on CL,[6]; BSA had a small effect on V4,did not impact CL
same,Effect of age on ixazomib PK parameters,[6]; age 23–91 years,not found to have a clinically relevant effect
same,Correlation between log CL and log F (random effects),[6]; coefficient of correlation,82%
same,"Impact of BSA on V4 (V4[BSA]), estimate",[6]; covariate coefficient of power function,2.06
same,"Absorption lag time (TLAG), untransformed parameter",[6]; final model,13 min
same,"Absorption rate constant (Ka), untransformed parameter",[6]; final model,0.34 h⁻¹
same,"Volume of the first peripheral compartment (V3), untransformed parameter",[6]; final model,309 L
same,"Volume of the second peripheral compartment (V4), untransformed parameter","[6]; final model, at median BSA",205 L
same,Impact of CrCl and total bilirubin on ixazomib pharmacokinetics,"[6]; mild or moderate renal impairment (CrCl 30–90 mL/min), mild hepatic impairment",neither CrCl nor total bilirubin had any clinically relevant impact
same,"Absorption rate constant (log Ka), estimate","[6]; raw NONMEM estimate, log scale",−1.09
same,"Volume of the first peripheral compartment (log V3), estimate","[6]; raw NONMEM estimate, log scale",5.73
same,"Volume of the second peripheral compartment (log V4), estimate","[6]; raw NONMEM estimate, log scale",5.32
same,Population estimate of steady-state volume of distribution,[6]; [11],527 L
same,"Population estimate of t1/2,γ",[6]; [11],224 h
same,Dose dependence of exposure (AUC),[7],dose-proportional increases in exposure
same,Accumulation ratio for AUC,[7]; once-weekly repeat-dose administration,approximately 2
same,Median time to maximum plasma concentration,"[7]; post-dose, oral",1 h
same,Reduction in peak plasma concentration with food,[8],69%
same,Reduction in total systemic exposure (AUC) with food,[8],28%
same,Decrease in systemic exposure (AUC) of ixazomib with rifampin,[9]; co-administration of strong pleiotropic PXR-mediated inducer rifampin,74%
same,Effect of the strong CYP3A inhibitor clarithromycin on ixazomib pharmacokinetics,[9]; controlled phase I clinical study,absence of an effect
same,"Percent change in mean AUC∞, Asian race relative to White race",[10],35%
